pIC50: −log10 of the molar value. Calls of active or inactive are those of the source. No cut-off for these calls is given here. Where a SMILES comes first, the peptide text is derived from it. The star is where a group is joined. X1 = COC(=O)[C@H](Cc1ccc(Oc2no[n+]([O-])c2S(=O)(=O)c2ccccc2)cc1)NC(=O)CCCc1cn(CC(=O)*)nn1
Legend:
[1] = test system: Staphylococcus aureus; test: Antimicrobial activity against Staphylococcus aureus ATCC 6538 incubated for 20 hrs by microdilution assay; format: functional
[2] = test system: Escherichia coli; test: Antimicrobial activity against Escherichia coli ATCC 8099 incubated for 20 hrs by microdilution assay; format: functional
[3] = test system: Staphylococcus aureus; test: Antibiofilm activity against Staphylococcus aureus ATCC 6538 assessed as inhibition of biofilm formation at 100 uM incubated for 12 hrs by crystal violet staining assay relative to control; format: functional
Procedure, shortened: (§1)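 Bacterial culture (10⁸ cfu/mL) grown 24 h in 96-well plates, then washed 3× with saline. Wells were incubated 12 h with test compound in TSB. Biofilm was fixed with methanol 15 min and stained with 1% crystal violet 5 min at room temperature. Dye was solubilized in ethanol for 30 min at 37 °C and OD read at 600 nm. Compared with vehicle control; mean ± S.D., n = 3.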

[4] = test system: Escherichia coli; test: Antibiofilm activity against Escherichia coli ATCC 8099 assessed as inhibition of biofilm formation at 100 uM incubated for 12 hrs by crystal violet staining assay relative to control; format: functional; procedure, shortened: as §1
[5] = test system: Staphylococcus aureus; test: Antibiofilm activity against Staphylococcus aureus ATCC 6538 assessed as dispersion of formed biofilms at 100 uM incubated for 12 hrs by scanning electron microscopy; format: functional, organism-based
Procedure, shortened: (§2)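 Bacteria (10⁸ cfu/mL) grown on silicon slices in TSB for 24 h. Medium was removed and slices washed 3× with saline. Slices were then incubated 12 h in TSB containing test compound at 100 µM, or TSB alone. Slices were gold-sputtered and imaged by cold field emission SEM.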

[6] = test system: Escherichia coli; test: Antibiofilm activity against Escherichia coli ATCC 8099 assessed as dispersion of formed biofilms at 100 uM incubated for 12 hrs by scanning electron microscopy; format: functional, organism-based; procedure, shortened: as §2
[7] = test system: Staphylococcus aureus; test: Antibiofilm activity against Staphylococcus aureus ATCC 6538 assessed as inhibition of continuous biofilm growth at 100 uM incubated for 1-2 hrs by biofilm dynamic detection assay; format: functional, organism-based; settings: time hrs 1-2
Procedure, shortened: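 S. aureus biofilm grown 24 h at 37 °C, 5% CO₂ from 10⁸ cfu/mL in TSB while impedance was recorded in real time (xCELLigence RTCA). Supernatant removed, saline-washed three times, then compound added at 100 µM in TSB. Biofilm index read every 15 min for 9 h, blank subtracted and normalised 0–1, compared with TSB control.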

[8] = test system: Staphylococcus aureus; test: Antibiofilm activity against Staphylococcus aureus ATCC 6538 assessed as decrease in living bacterial cells in biofilm on bottom of confocal dish at 100 uM incubated for 12 hrs by live-cell fluorescence staining assay; format: functional
Procedure, shortened: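 S. aureus (10⁸ cfu/mL, 2 mL) cultured one day at 37 °C, 5% CO₂ in confocal dishes, then washed 3× with saline. TSB with compound at 100 µM was added for 12 h. The dish was washed and live-cell fluorescence stained for 15 min. Bottom biofilm was imaged by 3D confocal microscopy.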

[9] = test system: Staphylococcus aureus; test: (§3) Antibiofilm activity against Staphylococcus aureus ATCC 6538 infected in mouse assessed as reduction in bacterial infection by measuring colony counts at 0.25 umol/kg, sc administered every 12 hrs for 3 days by plate colony counting assay (reference value: 6.40 +/- 0.28); format: functional; settings: dose 0.25 µmol/kg
[10] = test system: Staphylococcus aureus; test: Antibiofilm activity against Staphylococcus aureus ATCC 6538 infected in mouse assessed as reduction in bacterial inflammation in vicinity tissues of implanted site at 0.25 umol/kg, sc administered every 12 hrs for 3 days by H and E staining based assay; format: functional, organism-based; settings: dose 0.25 µmol/kg
Procedure, shortened: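 Mouse PDMS-implant S. aureus biofilm model dosed 0.25 µmol/kg sc in 5% DMSO/saline every 12 h for 3 days. Muscle tissue near the implant site was fixed 24 h, paraffin-embedded, sectioned and H&E stained to assess bacterial spread.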

[11] = test system: Staphylococcus aureus; test: Induction of NO release in Staphylococcus aureus ATCC 6538 at 10 uM incubated for 4 hrs by Griess assay; format: functional, organism-based
Procedure, shortened: (§4)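 Bacteria (10⁸ cfu/mL in saline) incubated with compound at 10 µM for 4 h at 37 °C, 5% CO₂. Cells were centrifuged and lysed, and the lysate centrifuged at 10,000 g for 5 min. Nitrite in the supernatant was measured by Griess reagent at 540 nm against a NaNO₂ standard curve.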

[12] = test system: Escherichia coli; test: Induction of NO release in Escherichia coli ATCC 8099 at 10 uM incubated for 4 hrs by Griess assay; format: functional, organism-based; procedure, shortened: as §4
[13] = test system: Staphylococcus aureus; test: Antibiofilm activity against Staphylococcus aureus ATCC 6538 assessed as inhibition of biofilm formation at 100 uM incubated for 12 hrs in presence of NO scavenger PTIO by crystal violet staining assay relative to control; format: functional, organism-based
[14] = test system: Escherichia coli; test: Antibiofilm activity against Escherichia coli ATCC 8099 assessed as inhibition of biofilm formation at 100 uM incubated for 12 hrs in presence of NO scavenger PTIO by crystal violet staining assay relative to control; format: functional, organism-based
[15] = test system: Staphylococcus aureus; test: Antibiofilm activity against Staphylococcus aureus ATCC 6538 assessed as inhibition of continuous biofilm growth at 100 uM measured every 15 mins for 9 hrs by biofilm dynamic detection assay; format: functional, organism-based
Procedure, shortened: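 S. aureus (10⁸ cfu/mL in TSB) grown one day at 37 °C, 5% CO₂ on a real-time impedance cell analyzer to form biofilm. After saline washes (3×), medium containing compound at 100 µM was added. Biofilm index was recorded every 15 min for 9 h, blank-subtracted and normalized (lowest point 0, highest 1).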

[16] = test system: Staphylococcus aureus; test: Antibacterial activity against Staphylococcus aureus ATCC 6538 assessed as killing of living planktonic bacterial cells in supernatant at 100 uM incubated for 12 hrs by OD measurement
[17] = test system: Staphylococcus aureus; test: Induction of NO release in CDNB-pretreated Staphylococcus aureus ATCC 6538 at 10 uM incubated for 4 hrs by Griess assay; format: functional, organism-based
Procedure, shortened: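 S. aureus (10⁸ cfu/mL in saline) pretreated with 100 µM CDNB for 0.5 h at 37 °C, then pelleted. Cells were incubated with compound at 10 µM in saline for 4 h. After lysis, nitrite was quantified by Griess reagent at 540 nm against a NaNO₂ standard curve.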

[18] = test system: Erythrocyte; test: Induction of hemolysis in mouse erythrocytes incubated for 3 hrs; format: cell-based
Procedure, shortened: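 2% erythrocyte suspension from mouse blood, mixed with sample in 0.9% NaCl. Controls were saline (negative) and water (positive). Incubated 3 h at 37 °C, 5% CO₂; hemolysis degree calculated by standard curve. Dose-dependent series; HC₅₀ derived.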

[19] = test system: Cell membrane; test: Induction of cell membrane rupture in Staphylococcus aureus ATCC 6538 at 200 uM incubated for 60 mins by scanning electron microscopy
Procedure, shortened: (§5)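 Bacteria incubated in TSB alone or TSB with compound at 200 µM for 60 min. Cells were pelleted, fixed in 4% paraformaldehyde, dropped onto silicon slices, gold-sputtered and imaged by cold field emission SEM.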

[20] = test system: Cell membrane; test: Induction of cell membrane rupture in Escherichia coli […] ATCC 8099 at 200 uM incubated for 60 mins by scanning electron microscopy; format: subcellular; procedure, shortened: as §5
[21] = test system: Cell membrane; test: Induction of cell membrane rupture in Staphylococcus aureus ATCC 6538 assessed as induction of cell content spillage at 200 uM incubated for 60 mins by scanning electron microscopy; procedure, shortened: as §5
[22] = test system: Cell membrane; test: Induction of cell membrane rupture in Escherichia coli ATCC 8099 assessed as induction of cell content spillage at 200 uM incubated for 60 mins by scanning electron microscopy; procedure, shortened: as §5
[23] = test system: Staphylococcus aureus; test: Antibiofilm activity against Staphylococcus aureus ATCC 6538 infected in mouse assessed as reduction in skin ulceration near implanted site at 0.25 umol/kg, sc administered every 12 hrs for 3 days; format: functional, organism-based; settings: dose 0.25 µmol/kg
Procedure, shortened: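 Mouse PDMS-implant S. aureus biofilm model (biofilm-coated slices placed subcutaneously in the back). Dosing was 0.25 µmol/kg sc in 5% DMSO/saline every 12 h for 3 days. Skin at the implant site was photographed every 12 h after implantation for ulceration.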

[24] = test system: Staphylococcus aureus; test: as §3, with “days co-treated with 0.25 umol/kg NO scavenger PTIO” for “days”; format: functional; settings: dose 0.25 µmol/kg
[25] = Toxicity in rat assessed as effect on blood as effect on blood pressure at 0.172 umol/kg, sc measured after 6 hrs post dose by non-invasive blood pressure monitoring; format: organism-based; settings: in vivo, dose 0.172 µmol/kg
Procedure, shortened: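 Healthy rats given a single sc dose of 0.172 µmol/kg in aqueous solution, with saline as control. Tail-artery blood pressure measured non-invasively at 0, 1, 3 and 6 h.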

Molecule	MIC [1]	MIC [2]	Activity [5]	Activity [6]	inhibition [7]	inhibition [8]	Activity [9]	inhibition [10]	Activity [11]	Activity [12]	inhibition at 100 µM [3]	inhibition at 100 µM [4]	inhibition [13]	inhibition [14]	inhibition [15]	Activity [16]	also measured
H-TRRKFWKKVLNGALKIAPFLLG-OH	> 50 µM	> 50 µM	inactive	inactive	Active	Active	5.4 log10CFU	Active	–	–	–	–	–	–	–	–	inhibition [3]: inactive; inhibition [4]: inactive
COC(=O)[C@@H](N)Cc1ccc(Oc2no[n+]([O-])c2S(=O)(=O)c2ccccc2)cc1	> 50 µM	> 50 µM	Active	Active	–	Active	4.91 log10CFU	–	Active	Active	44.4%	81.2%	inactive	inactive	inactive	inactive	–
CC[C@H](C)[C@H](NC(=O)[C@H](CCCCN)NC(=O)[C@H](CC(C)C)NC(=O)[C@H](C)NC(=O)CNC(=O)[C@H](CC(N)=O)NC(=O)[C@H](CC(C)C)NC(=O)[C@@H](NC(=O)[C@H](CCCCN)NC(=O)[C@H](CCCCN)NC(=O)[C@H](Cc1c[nH]c2ccccc12)NC(=O)[C@H](Cc1ccccc1)NC(=O)[C@H](CCCCN)NC(=O)[C@H](CCCNC(=N)N)NC(=O)[C@H](CCCNC(=N)N)NC(=O)[C@@H](NC(=O)Cn1cc(CCCC(=O)N[C@@H](Cc2ccc(Oc3no[n+]([O-])c3S(=O)(=O)c3ccccc3)cc2)C(=O)OC)nn1)[C@@H](C)O)C(C)C)C(=O)N[C@@H](C)C(=O)N1CCC[C@H]1C(=O)N[C@@H](Cc1ccccc1)C(=O)N[C@@H](CC(C)C)C(=O)N[C@@H](CC(C)C)C(=O)NCC(=O)O (X1-TRRKFWKKVLNGALKIAPFLLG-OH)	> 50 µM	> 50 µM	Active	Active	–	–	4.54 log10CFU	Active	Active	Active	64.1%	80.9%	inactive	inactive	Active	Active	Activity [17]: inactive; pIC50 [18]: < 3.42; Activity [19]: Active; Activity [20]: Active; Activity [21]: Active; Activity [22]: Active; inhibition at 100 µM [8]: 100%; Activity [23]: Active; Activity [24]: 5.92 log10CFU; Activity [25]: Non-Toxic
CC(=O)OCC1=C(C(=O)O)N2C(=O)[C@@H](NC(=O)CCC[C@@H](N)C(=O)O)[C@H]2SC1 [CEPHALOSPORIN C]	–	–	–	–	Active	inactive	4.97 log10CFU	Active	–	–	–	–	–	–	–	–	–

Source: ChEMBL document CHEMBL4725352, “Identification of New Nitric Oxide-Donating Peptides with Dual Biofilm Eradication and Antibacterial Activities for Intervention of Device-Related Infections” (J Med Chem, 2020)
